The sample as a whole holds a higher share of hits than the screen did.
IDH1 R132H inh – inhibitors of human IDH1 R132H. IDH1 R132H reductase, diaphorase/resazurin fluorescence, 60 min. O75874. actives 0.18% (n = 70,000). inhibition, % at 10 µM; in the data active = inhibition above about 34%; inconclusive = no clear call, values can overlap the other calls; inactive = below about 11%;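 also: 0% = DMSO and 100% = no enzyme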
Target sequence (O75874 whole entry R132H): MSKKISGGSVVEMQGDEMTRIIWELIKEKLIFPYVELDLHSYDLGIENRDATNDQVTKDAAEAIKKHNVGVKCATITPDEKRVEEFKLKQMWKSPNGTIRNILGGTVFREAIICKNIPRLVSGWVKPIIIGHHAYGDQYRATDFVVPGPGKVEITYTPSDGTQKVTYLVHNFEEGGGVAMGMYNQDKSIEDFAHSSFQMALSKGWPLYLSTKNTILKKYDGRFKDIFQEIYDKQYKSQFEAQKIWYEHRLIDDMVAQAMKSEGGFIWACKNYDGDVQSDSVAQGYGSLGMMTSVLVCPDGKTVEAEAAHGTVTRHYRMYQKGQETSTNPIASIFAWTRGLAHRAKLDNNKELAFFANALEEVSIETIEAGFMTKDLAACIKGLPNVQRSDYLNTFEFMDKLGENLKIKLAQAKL
T cruzi growth-1 – inhibitors of T. cruzi proliferation; T. cruzi beta-gal in NIH3T3, GalScreen luminescence, 90 h; inhibition, % at 8.34 µM; actives 5.9% (n = 77,000);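 active = mean inhibition above about 93%, with at least 55% of replicates each passing it, limit read from the data, passing the limit was not always enough; inconclusive = only one of those two conditions holds; inactive = neither condition holds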
KDM4C inh – inhibitors of human demethylase GASC-1 KDM4C; Q9H3R0; GST-KDM4C 2-372, H3K9me3 peptide, LANCE TR-FRET; inhibition, % at 12.5 µM; actives 0.15% (n = 96,000); AID 720574;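 active = mean replicate inhibition above about 25%, with at least 55% of replicates also reaching it, limit read from the data, passing the limit was not always enough; inconclusive = only one of those two conditions met; inactive = neither condition met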
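Assay system: GST-GASC-1 enzyme fragment 2-372 | Amount: 10 nM enzyme | Medium: HEPES buffer, pH 7.5, plus ascorbate | Reagent: H3K9me3 peptide substrate, Fe(II), 2-oxoglutarate | Doses: Single-point compound screen | Incubation: 30 min demethylation and 1 h detection at room temperature | Measured by: LANCE TR-FRET, excitation 340 nm, emissions 618 and 671 nm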
T cruzi growth-2 – inhibitors of T. cruzi proliferation; shares compounds with T cruzi growth-1; inhibition, % at 8.35 µM; actives 72% (n = 5,600); AID 651739; T. cruzi beta-gal in NIH3T3, GalScreen luminescence, 90 h;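 active = mean replicate inhibition above about 95% and at least 55% of replicates individually reaching it, limit read from the data; inconclusive = only one of the two criteria is met; inactive = neither criterion is met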
T cruzi growth-3 – inhibitors of T. cruzi proliferation; shares compounds with T cruzi growth-1; T. cruzi beta-gal in NIH3T3, GalScreen luminescence, 90 h; inhibition, % at 2.09 µM; actives 21% (n = 5,600);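 active = mean inhibition above about 95%, with at least 55% of replicates also reaching it, limit read from the data; inconclusive = meets just one of the two conditions; inactive = meets neither condition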;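 also: plate controls were neutral control median for no effect and positive control median for full effect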
3T3 cytotox – kills mouse NIH/3T3 fibroblasts; shares compounds with T cruzi growth-1; NIH/3T3 viability, CellTiter-Glo ATP luminescence, 90 h; cytotoxicity (signal decrease), % at 8.35 µM; actives 14% (n = 5,600); AID 651742;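 active = mean signal decrease across replicates above about 35% based on untreated-well scatter, with enough replicates individually passing, limit read from the data; inconclusive = no rule stated though some were filed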;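 also: 0% = median of neutral control wells and 100% = median of positive control wells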
3T3 cytotox 2 – cytotoxicity in mouse NIH/3T3 fibroblasts; shares compounds with T cruzi growth-1; inhibition, % at 24.9 µM; NIH/3T3 viability, CellTiter-Glo ATP luminescence, 90 h; actives 56% (n = 5,600);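 active = mean loss of cell viability signal at or above a set limit, and enough replicates individually reaching it; inconclusive = meets only the mean limit or only the replicate share; inactive = meets neither condition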;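 also: 0% = median of neutral control wells and 100% = median of positive control wells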
* = called active by the depositor; ? = inconclusive; . = no result shown.

SMILES	IDH1 R132H inh	T cruzi growth-1	KDM4C inh	T cruzi growth-2	T cruzi growth-3	3T3 cytotox	3T3 cytotox 2
CCNC(=O)[C@@H]1[C@@H](CO)[C@@H]2Cn3c(ccc(-c4ccc(OC)cc4)c3=O)[C@@H]2N1Cc1ccccc1	.	99.8*	4.1	5.6	-25.3	-13.5	0.5
CC(C)CC#Cc1ccc2c(c1)O[C@H](CN(C)Cc1ccccc1F)[C@H](C)CN([C@@H](C)CO)S2(=O)=O	-1.0	?	0.9	106.7*	83.1	28.1	105.3*
OC[C@@H]1[C@@H](c2ccc(-c3ccc(F)cc3)cc2)[C@H]2CN(Cc3ccncc3)CCCCN12	.	76.8	3.4	.	.	.	.
CN1c2ccc(-c3ccccc3F)cc2[C@@H]2[C@@H](CCN2C(=O)Nc2ccc(F)cc2)[C@@H]1CO	.	107.0*	0.1	103.6*	101.4*	13.8	43.4*
Cc1ccc(NC(=O)CCCOc2ccccc2)c([N+](=O)[O-])c1	0.4	.	.	.	.	.	.
CC(C)CC#Cc1ccc2c(c1)O[C@@H](CN(C)C(=O)Cc1ccccc1)[C@H](C)CN([C@@H](C)CO)S2(=O)=O	0.0	129.3*	-3.3	97.1*	103.0*	12.6	104.3*
N#C[C@H]1[C@@H](c2ccc(C#Cc3cccc(F)c3)cc2)[C@@H](CO)N1C(=O)C1CC1	.	85.4	-0.5	.	.	.	.
C[C@H](CO)N1C[C@H](C)[C@H](CN(C)C(=O)Nc2ccc(F)cc2)Oc2ncc(C#Cc3cccc(F)c3)cc2C1=O	1.7	?	-3.3	89.8	67.5	74.7*	104.5*
C[C@@H]1CCCCO[C@H](CN(C)C(=O)C2CCCCC2)[C@H](C)CN([C@@H](C)CO)C(=O)c2cc(NC(=O)Nc3cccc4ccccc34)ccc2O1	.	?	0.6	105.2*	79.6	10.8	22.4
CC(C)CC#Cc1ccc2c(c1)O[C@@H](CN(C)C(=O)Cc1ccncc1)[C@@H](C)CN([C@@H](C)CO)S2(=O)=O	1.9	?	0.9	103.0*	71.7	12.3	75.1*
O=C(C[C@@H]1C=C[C@H](NC(=O)NC2CCCC2)[C@@H](CO)O1)NCc1ccc(F)cc1	0.2	-9.8	-1.1	.	.	.	.
O=C(C[C@H]1C[C@H]2c3cc(NS(=O)(=O)c4ccccc4)ccc3O[C@H]2[C@@H](CO)O1)N1CCCCC1	-0.8	38.8	-2.6	.	.	.	.
Cc1cc(C(=O)Nc2cccc3c2O[C@@H](CN(C)C(=O)NC2CCCCC2)[C@H](C)CN([C@H](C)CO)C3=O)n(C)n1	-0.2	-2.9	-0.7	.	.	.	.
CCC(=O)Nc1ccc2c(c1)C(=O)N(C)[C@H]1CC[C@H](CC(=O)NCCCN(C)C)O[C@H]1CO2	.	59.5	5.0	.	.	.	.
COc1ccc2c3c(n(C)c2c1)[C@@H](CO)N(C(=O)NC1CCCCC1)CC31CCN(C)CC1	.	.	-0.4	.	.	.	.
CCC(=O)N1CC[C@@H]2[C@H]1c1cc(-c3ccccc3F)ccc1N(C)[C@H]2CO	.	91.5	0.6	.	.	.	.
Cc1ccccc1S(=O)(=O)N1[C@H](CO)[C@@H](c2ccc(C#CC3CC3)cc2)[C@@H]1C#N	.	88.6	0.8	.	.	.	.
CN(C)C(=O)c1cccc(-c2ccc3c(c2)[C@@H]2[C@@H](CCN2C(=O)C2CCOCC2)[C@H](CO)N3)c1	.	?	-2.9	98.7*	26.3	-14.3	-9.4
C[C@@H]1CN([C@H](C)CO)C(=O)c2cc(N(C)C)ccc2O[C@@H](C)CCCCO[C@H]1CN(C)S(=O)(=O)c1ccc(Cl)cc1	3.3	57.1	-0.7	.	.	.	.
Cc1ccccc1S(=O)(=O)N1[C@H](C#N)[C@H](c2ccc(-c3ccc(F)cc3)cc2)[C@H]1CO	.	101.5*	-2.7	100.8*	90.9	?	30.8*
CCCC#Cc1ccc2c(c1)O[C@@H](CN(C)Cc1ccncc1)[C@@H](C)CN([C@@H](C)CO)S2(=O)=O	7.0	113.5*	3.9	101.9*	96.2*	26.2	99.9*
O=C(CN1CCOCC1)NCC[C@H]1CC[C@@H](NC(=O)Nc2ccc(F)cc2)[C@@H](CO)O1	0.2	-1.4	-0.1	.	.	.	.
C[C@@H]1CN([C@H](C)CO)S(=O)(=O)c2ccc(C#CC3CCCC3)cc2O[C@H]1CN(C)Cc1cncnc1	-0.5	.	17.8	.	.	.	.
O=S(=O)(c1ccccc1)N1C[C@H]2[C@@H](c3ccccc31)[C@H](CO)N2Cc1ccc2c(c1)OCO2	.	?	2.1	93.3	41.9	-5.3	3.1
CO[C@H]1CN(C)C(=O)c2ccc(NS(C)(=O)=O)cc2OC[C@@H](C)N(C(=O)C2CCCCC2)C[C@H]1C	0.0	45.0	0.2	.	.	.	.
SMILES	IDH1 R132H inh	T cruzi growth-1	KDM4C inh	T cruzi growth-2	T cruzi growth-3	3T3 cytotox	3T3 cytotox 2
COc1ccc(S(=O)(=O)N(C)C[C@H]2Oc3c(NS(=O)(=O)c4cn(C)cn4)cccc3C(=O)N([C@@H](C)CO)C[C@H]2C)cc1	0.4	20.8	-0.4	.	.	.	.
C[C@@H]1CN([C@@H](C)CO)S(=O)(=O)c2ccc(Br)cc2O[C@H]1CN(C)S(=O)(=O)c1ccc(F)cc1	-2.5	100.4*	-1.1	105.9*	45.2	23.1	77.7*
C[C@H](CO)N1C[C@H](C)[C@H](CN(C)Cc2cccnc2)Oc2cc(Br)ccc2S1(=O)=O	29.1	.	.	.	.	.	.
COc1ccc(S(=O)(=O)Nc2ccc3c(c2)CC(=O)N([C@@H](C)CO)C[C@H](C)[C@H](CN(C)S(=O)(=O)c2ccc(C)cc2)O3)cc1	-1.1	-7.3	-3.0	.	.	.	.
C[C@H](CO)N1C[C@H](C)[C@@H](CN(C)Cc2cccnc2)Oc2cc(-c3ccccc3)ccc2S1(=O)=O	.	83.6	-2.5	.	.	.	.
COc1cccc(C#Cc2ccc([C@@H]3[C@@H](CO)N(C(=O)C4CCC4)[C@H]3C#N)cc2)c1	.	90.2	-1.1	.	.	.	.
C[C@H](CO)N1C[C@H](C)[C@H](CN(C)C(=O)Nc2ccccc2C(F)(F)F)OCc2cnnn2CCCC1=O	.	7.9	.	.	.	.	.

Bioassay records as filed in PubChem BioAssay.
